This note sets out measurements from ChEMBL document CHEMBL4765486, “Novel Nonsecosteroidal Vitamin D Receptor Modulator Combined with Gemcitabine Enhances Pancreatic Cancer Therapy through Remodeling of the Tumor Microenvironment” (J Med Chem, 2021).

Active and inactive are the calls of the source. Unless noted, no cut-off for these calls is given here.

The nature of series [1]: Cytotoxicity against rat LTC-14 cells assessed as reduction in cell proliferation incubated for 24 hrs by MTT assay. In kind it is cell-based. The conditions noted are these: LTC-14, 24 h. For orientation: Formazan colour is commonly taken as a measure of viable cells.
The test system of series [2] is LTC-14. In words: Inhibition of rat LTC-14 cell activation assessed decrease in TGF-beta1 induced Colla1 mRNA expression at 0.5 uM incubated for 24 hrs by q-PCR analysis. Type of series: functional. In outline: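 Immortalized rat PSC line LTC-14, about 1×10^5 cells per well, was grown 24 h at 37 °C in 5% CO2. Cells then received compound (0.5 μM) plus TGF-β1 for 24 h; TGF-β1 is stated as 0.5 ng/mL in the text and 5 ng/mL in the methods. Col1a1 and Acta2 mRNA were measured by RT-qPCR. Mean ± SD versus TGF-β1 alone.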

The subject of series [3] is LTC-14. In words: Inhibition of rat LTC-14 cells activation assessed decrease in TGF-beta1 induced collagen 1 protein expression at 0.5 uM incubated for 24 hrs by Western blot analysis. Type of series: functional, cell-based. In short, it runs like this: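 LTC-14 cells were treated for 24 h with compound (0.5 μM) plus TGF-β1 (0.5 ng/mL in the text, 5 ng/mL in the methods). Lysates were run on 10% SDS-PAGE, transferred to PVDF and probed with rabbit anti-collagen I, with β-actin as reference. Bands were quantified by densitometry versus TGF-β1 alone.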

Series [4] in a line: Cytotoxicity against rat DSL-6A/C1 cells assessed as reduction in cell proliferation at 0.5 uM incubated for 24 hrs by MTT assay. In kind it is cell-based. The conditions noted are these: dsl-6a/c1, 24 h.
For a further series, the target named is T1, Vitamin D3 receptor (Homo sapiens, UniProt P11473).
T1 sequence (P11473 whole entry): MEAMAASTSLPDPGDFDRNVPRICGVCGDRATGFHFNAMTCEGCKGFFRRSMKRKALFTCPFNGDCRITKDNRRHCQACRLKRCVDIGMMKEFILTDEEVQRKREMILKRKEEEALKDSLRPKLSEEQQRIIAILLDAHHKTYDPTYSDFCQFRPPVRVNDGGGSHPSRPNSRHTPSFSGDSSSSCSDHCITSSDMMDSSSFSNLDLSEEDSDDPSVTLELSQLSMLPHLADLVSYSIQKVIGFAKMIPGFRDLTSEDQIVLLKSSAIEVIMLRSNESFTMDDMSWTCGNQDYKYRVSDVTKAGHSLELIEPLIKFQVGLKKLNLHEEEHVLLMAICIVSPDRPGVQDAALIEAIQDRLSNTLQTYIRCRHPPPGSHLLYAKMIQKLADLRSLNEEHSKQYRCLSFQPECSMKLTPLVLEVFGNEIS
In words: Binding affinity to VDR (unknown origin) by fluorescence polarization assay. In short, it runs like this: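 Competitive VDR binding was measured by PolarScreen fluorescence polarization, in triplicate.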

Series [5] deals with DSL-6A/C1. In words: Antiproliferative activity against rat DSL-6A/C1 cells assessed as reduction in cell viability at 0.5 uM incubated for 24 hrs compound treated LTC-14-CM cells by MTT assay. In kind it is functional, cell-based. In short, it runs like this:
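LTC-14 PSCs were pretreated with compound for 24 h. Their collected supernatant was used to culture DSL-6A/C1 cells, and proliferation was read by MTT: 4 h incubation with MTT (5 mg/mL stock), absorbance at 570 nm. Run in triplicate, compared with untreated PSC-CM.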

For series [6], the system named is DSL-6A/C1. In words: Antiproliferative activity against rat DSL-6A/C1 cells assessed as reduction in cell viability at 0.5 uM treated with conditioned media of LTC-14 cells for 24 hrs by MTT assay. Type of series: functional, cell-based. In short, it runs like this: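 Rat pancreatic cancer DSL-6A/C1 cells were cultured in supernatant from LTC-14 PSCs (PSC-CM) with compound added at 0.5 μM for 24 h. Viability was then read by MTT: 4 h incubation with MTT (5 mg/mL stock), absorbance at 570 nm. Run in triplicate, compared with PSC-CM alone.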

For series [7], the system named is DSL-6A/C1. As to the kind of experiment: Potentiation of gemcitabine-induced antitumor activity against luciferase-tagged rat DSL-6A/C1 cells and GFP-tagged LTC-14 cells co-inoculated in orthotropic xenograft BALB/c nude mouse model of pancreatic cancer assessed as decrease in density of tumor tissue at 500 ug/kg, ip administered once every 3 days for 12 days coadministered with gemcitabine at 100 mg/kg and measured after 3 days post last dose by hematoxylin and eosin staining based assay. In kind it is functional, organism-based. The conditions noted are these: dose 500.0 µg/kg, time 12.0 day. In outline: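 In the same orthotopic co-inoculation model, mice received gemcitabine 100 mg/kg ip every 3 days plus compound 500 μg/kg ip for 12 days. Animals were sacrificed 3 days after the last dose. Pancreatic tumour sections were stained with H&E for tissue structure and with Masson's trichrome for collagen deposition, imaged at ×100.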

Another series relates to Mus musculus. In words: Inhibition of GFP-tagged rat LTC-14 cells activation in BALB/c nude mouse xenografted along with luciferase-tagged DSL-6A/C1-Luc cells assessed as reduction in alpha-smooth muscle actin expression in tumor at 500 ug/kg, ip administered once every 3 days for 12 days coadministered with gemcitabine at 100 mg/kg by DAPI staining based laser confocal scanning microscopy. In kind it is functional, organism-based. To be noted: dose 500.0 µg/kg, time 12.0 day. In short, it runs like this:
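Tumours were taken from orthotopic co-inoculated nude mice given gemcitabine 100 mg/kg plus compound (500 μg/kg) or calcipotriol (60 μg/kg) ip for 12 days. Sections were fixed in 4% PFA, permeabilised with 0.5% Triton X-100 and blocked in 5% BSA. They were incubated with anti-α-SMA overnight at 4 °C, then an Alexa Fluor 594 secondary for 1 h at 37 °C, DAPI-counterstained and imaged by confocal microscopy.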

What is called IC50 is the concentration that gives 50% inhibition. In the case of `CCn1cc(C(CC)(CC)c2ccc(OCC(C)O)c(C)c2)cc1C(=O)NCCN1CCN(C)CC1` (centres undefined), the IC50 in [1] was over 10000 nM; on Vitamin D3 receptor it was 57.2 nM. Moreover, the inhibition entry with LTC-14 [2], with LTC-14 [3] and with Mus musculus was “Active” in each case. In addition, the Activity result in series [4] is “Non-Toxic”. Further, the result with DSL-6A/C1 [5] and with DSL-6A/C1 [7] was Active. In the series on DSL-6A/C1 [6], the result was inactive.
